Experiment [1] concerns the target T1, Angiotensin-converting enzyme (Oryctolagus cuniculus, UniProt P12822).
T1 sequence (P12822 whole entry): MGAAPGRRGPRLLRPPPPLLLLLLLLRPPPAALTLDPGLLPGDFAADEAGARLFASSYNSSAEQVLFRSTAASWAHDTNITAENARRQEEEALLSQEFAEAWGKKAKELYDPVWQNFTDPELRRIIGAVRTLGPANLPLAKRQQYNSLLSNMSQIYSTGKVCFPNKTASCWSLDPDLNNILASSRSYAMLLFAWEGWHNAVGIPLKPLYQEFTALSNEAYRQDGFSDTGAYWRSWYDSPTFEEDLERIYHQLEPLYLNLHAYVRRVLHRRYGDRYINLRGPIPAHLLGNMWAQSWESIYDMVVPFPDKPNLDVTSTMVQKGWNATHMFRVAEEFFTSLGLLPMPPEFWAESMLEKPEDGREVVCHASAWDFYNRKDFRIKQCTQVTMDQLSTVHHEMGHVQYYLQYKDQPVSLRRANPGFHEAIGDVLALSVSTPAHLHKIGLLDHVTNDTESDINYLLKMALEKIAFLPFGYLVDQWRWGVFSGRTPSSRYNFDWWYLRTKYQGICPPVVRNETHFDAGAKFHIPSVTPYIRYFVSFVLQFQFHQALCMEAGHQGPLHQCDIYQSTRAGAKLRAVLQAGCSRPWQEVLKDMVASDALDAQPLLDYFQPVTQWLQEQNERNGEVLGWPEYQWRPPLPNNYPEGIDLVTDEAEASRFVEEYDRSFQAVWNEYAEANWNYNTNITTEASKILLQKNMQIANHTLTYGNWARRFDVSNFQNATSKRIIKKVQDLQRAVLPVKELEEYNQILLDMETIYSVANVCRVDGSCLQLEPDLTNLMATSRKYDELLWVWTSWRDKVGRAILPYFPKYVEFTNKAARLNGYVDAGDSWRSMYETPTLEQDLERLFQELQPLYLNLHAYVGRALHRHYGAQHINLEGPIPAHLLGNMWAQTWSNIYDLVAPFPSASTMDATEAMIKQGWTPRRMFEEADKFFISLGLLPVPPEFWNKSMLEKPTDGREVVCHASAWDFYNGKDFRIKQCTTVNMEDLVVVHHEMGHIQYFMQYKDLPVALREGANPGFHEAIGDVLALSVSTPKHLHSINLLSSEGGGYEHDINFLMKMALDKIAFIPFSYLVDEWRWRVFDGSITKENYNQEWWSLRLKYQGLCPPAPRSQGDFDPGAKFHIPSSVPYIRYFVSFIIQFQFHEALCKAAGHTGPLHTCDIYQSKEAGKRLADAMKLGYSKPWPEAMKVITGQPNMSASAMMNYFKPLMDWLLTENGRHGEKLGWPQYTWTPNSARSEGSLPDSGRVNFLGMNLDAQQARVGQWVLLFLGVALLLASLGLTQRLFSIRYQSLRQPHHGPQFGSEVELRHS
As to the kind of experiment: In vitro inhibitory activity against rabbit lung Angiotensin I converting enzyme at pH 8.3.

For a further experiment, the system named is Canis familiaris. As to the kind of experiment: Peroral dose required to inhibit angiotensin I induced vasopressor response in normotensive conscious dogs. It counts as functional. To be noted: Canis lupus familiaris, po; read-out: ID50 (the source's name). In short, it runs like this: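 Six conscious normotensive dogs; pressor response to angiotensin I 0.25 μg/kg iv. Inhibitor given orally at 0.01–1 mg/kg, vehicle 0.3 M KH₂PO₄ buffer, weekly intervals in a three-way crossover with vehicle control.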

The target of experiment [2] is T2, Angiotensin-converting enzyme (Rattus norvegicus) (UniProt P47820).
T2 sequence (whole entry): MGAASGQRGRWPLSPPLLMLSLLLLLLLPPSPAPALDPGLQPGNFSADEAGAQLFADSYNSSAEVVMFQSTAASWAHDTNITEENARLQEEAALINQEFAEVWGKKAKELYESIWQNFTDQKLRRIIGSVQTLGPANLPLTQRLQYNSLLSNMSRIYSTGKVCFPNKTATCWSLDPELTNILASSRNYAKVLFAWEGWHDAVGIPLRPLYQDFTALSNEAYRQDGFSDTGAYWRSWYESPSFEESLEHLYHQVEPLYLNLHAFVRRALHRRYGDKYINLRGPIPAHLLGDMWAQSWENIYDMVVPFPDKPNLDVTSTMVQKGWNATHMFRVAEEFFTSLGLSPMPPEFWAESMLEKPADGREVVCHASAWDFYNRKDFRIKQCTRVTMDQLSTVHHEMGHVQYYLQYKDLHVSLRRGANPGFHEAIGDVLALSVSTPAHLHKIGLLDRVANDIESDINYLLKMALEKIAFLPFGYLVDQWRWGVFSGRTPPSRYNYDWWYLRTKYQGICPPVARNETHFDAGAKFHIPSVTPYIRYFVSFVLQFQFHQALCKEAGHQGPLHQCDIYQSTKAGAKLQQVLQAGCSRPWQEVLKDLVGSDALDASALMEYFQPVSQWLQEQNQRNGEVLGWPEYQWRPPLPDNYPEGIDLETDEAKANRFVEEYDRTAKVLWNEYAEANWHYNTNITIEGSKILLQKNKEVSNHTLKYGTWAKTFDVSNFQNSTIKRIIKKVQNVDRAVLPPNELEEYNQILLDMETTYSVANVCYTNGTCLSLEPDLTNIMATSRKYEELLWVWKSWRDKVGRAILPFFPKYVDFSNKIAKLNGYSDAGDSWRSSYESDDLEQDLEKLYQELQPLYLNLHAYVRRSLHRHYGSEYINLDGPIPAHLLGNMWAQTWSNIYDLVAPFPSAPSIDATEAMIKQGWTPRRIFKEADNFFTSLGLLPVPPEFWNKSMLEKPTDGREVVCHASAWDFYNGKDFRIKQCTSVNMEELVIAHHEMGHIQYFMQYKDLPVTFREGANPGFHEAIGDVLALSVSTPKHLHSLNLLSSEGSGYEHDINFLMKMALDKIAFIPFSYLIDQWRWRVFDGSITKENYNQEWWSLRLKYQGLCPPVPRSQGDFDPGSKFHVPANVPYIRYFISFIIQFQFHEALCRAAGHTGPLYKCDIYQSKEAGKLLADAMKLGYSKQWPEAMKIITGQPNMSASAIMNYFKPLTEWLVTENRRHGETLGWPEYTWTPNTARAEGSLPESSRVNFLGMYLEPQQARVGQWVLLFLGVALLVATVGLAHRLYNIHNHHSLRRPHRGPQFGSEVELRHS
As to the kind of experiment: Peroral dose required to inhibit angiotensin I induced vasopressor response in normotensive conscious rats. The experiment is classed as functional. The essentials:
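Male normotensive rats with aortic and vena caval catheters, used ≥6 days later while restrained; angiotensins I and II 0.25 μg/kg iv every 10 min. One oral inhibitor dose in 0.5% gum tragacanth suspension; angiotensin I repeated every 10 min for ≥2 h. Maximum inhibition as % of initial response; ID50 from dose-response plot.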

`C[C@H](CSC(=O)C(C)(C)C)C(=O)N(CC(=O)O)C1CCCC1` [PIVOPRIL] showed an IC50 in experiment [1] of 3.6 µM. Further, in the experiment on Canis familiaris, the ED50 worked out at 0.17 mg/kg. In experiment [2], this compound showed an ID50 of 0.058 mg/kg.
With `C[C@H](CS)C(=O)N1CCC[C@H]1C(=O)O` [CAPTOPRIL], in the experiment on Canis familiaris, the ED50 stood at 0.057 mg/kg.
Take `CCOC(=O)[C@H](CCc1ccccc1)N[C@@H](C)C(=O)N1CCC[C@H]1C(=O)O`: in the experiment with Canis familiaris, the ED50 is 0.1 mg/kg. In experiment [2], this compound returned an ID50 of 0.08 mg/kg.

These data come from ChEMBL document CHEMBL1122934, “Angiotensin-converting enzyme inhibitors. New orally active antihypertensive (mercaptoalkanoyl)- and [(acylthio)alkanoyl]glycine derivatives” (J Med Chem, 1985).
